Experimental findings from ChEMBL document CHEMBL1128256, “Synthesis, biological evaluation, and structure analysis of a series of new 1,5-anhydrohexitol nucleosides” (J Med Chem, 1995) are described below.

Test [1] relates to E6SM. As to the kind of experiment: Tested for the minimum inhibitory concentration required to reduce herpes simplex virus type 2 (HSV-2) strain 196 induced cytopathogenicity by 50%. The format is functional. As to conditions: Homo sapiens. A digest of the protocol: (§1)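 Inhibition of virus-induced cytopathogenicity in human embryonic skin-muscle (E6SM) fibroblasts seeded in 96-well trays. Viruses were HSV-1 (KOS, F, McIntyre), TK- HSV-1 B2006, TK-/TK+ HSV-1 clinical isolate VMW-1837 and HSV-2 (G, 196, Lyons). […] MCC is the lowest concentration giving microscopically detectable alteration of normal cell morphology; highest concentration tested was 400 µg/mL.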
On the technique in general: Protection from cytopathic effect is a common read-out in antiviral testing.

In test [2] the test system is E6SM. The experiment in a line: Tested for the minimum inhibitory concentration required to reduce herpes simplex virus type 1 (TK- / TK + HSV-1) strain VMW-1837 induced cytopathogenicity by 50%. The format is functional. As to conditions: Homo sapiens. In outline:
as §1

In test [3] the test system is HEL. As to the kind of experiment: Tested for the inhibitory concentration required to reduce cytomegalovirus (CMV) strain Davis plaque formation by 50%. As to conditions: Homo sapiens. The format is functional, cell-based. A digest of the protocol:
(§2)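 Virus plaque formation assay in human embryonic lung (HEL) cells seeded in 96-well trays. Targets were TK+ VZV (Oka, YS), TK- VZV (07/1, YS/R) and CMV (AD169, Davis). Value is the concentration that reduces plaque number by 50%. Cytotoxicity in HEL cells was taken as the concentration that reduces cell growth by 50%.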

In test [4] the test system is E6SM. The experiment in a line: Tested for the minimum cytotoxic concentration required to cause a microscopically detectable alteration of normal cell morphology in human embryonic skin muscle (E6SM) fibroblast cell cultures. The test is classed as functional. In outline:
as §1

Test [5] deals with HEL. The experiment in a line: Tested for the inhibitory concentration required to reduce thymidine kinase plus Varicella-Zoster virus (TK+ VZV) strain OKA plaque formation by 50%. The test is classed as functional, cell-based. Particulars: Homo sapiens. In outline:
as §2

For test [6], the system named is HEL. As to the kind of experiment: Tested for the inhibitory concentration required to reduce thymidine kinase deficient Varicella-Zoster virus (TK- VZV) strain YS/R plaque formation by 50%. The test is classed as functional, cell-based. As to conditions: Homo sapiens.
Test [7] deals with HEL. As to the kind of experiment: Tested for the inhibitory concentration required to reduce cytomegalovirus (CMV) strain AD-169 plaque formation by 50%. The test is classed as functional, cell-based. As to conditions: Homo sapiens. In outline:
as §2

Test [8] relates to E6SM. The experiment in a line: Tested for the minimum inhibitory concentration required to reduce herpes simplex virus type 1 (HSV-1) strain F induced cytopathogenicity by 50%. The test is classed as functional. Particulars: Homo sapiens. In outline:
as §1

The test system of test [9] is HEL. As to the kind of experiment: Tested for the inhibitory concentration required to reduce thymidine kinase plus Varicella-Zoster virus (TK+ VZV) strain YS plaque formation by 50%. Particulars: Homo sapiens. The test is classed as functional, cell-based. In outline:
as §2

Test [10] has as its system HEL. As to the kind of experiment: Tested for the inhibitory concentration required to reduce thymidine kinase deficient Varicella-Zoster virus (TK- VZV) strain 07/1 plaque formation by 50%. Particulars: Homo sapiens. The test is classed as functional, cell-based.
Test [11] relates to E6SM. As to the kind of experiment: Tested for the minimum inhibitory concentration required to reduce thymidine kinase deficient herpes simplex virus type 1 (TK- HSV-1) strain B2006 induced cytopathogenicity by 50%. The format is functional. As to conditions: Homo sapiens. A digest of the protocol:
as §1

Test [12] has as its system E6SM. As to the kind of experiment: Tested for the minimum inhibitory concentration required to reduce herpes simplex virus type 2 (HSV-2) strain G induced cytopathogenicity by 50%. The format is functional. As to conditions: Homo sapiens. In outline:
as §1

Test [13] has as its system E6SM. The experiment in a line: Tested for the minimum inhibitory concentration required to reduce herpes simplex virus type 1 (HSV-1) strain KOS induced cytopathogenicity by 50%. The test is classed as functional. As to conditions: Homo sapiens. A digest of the protocol: as §1
The test system of test [14] is E6SM. The experiment in a line: Tested for the minimum inhibitory concentration required to reduce herpes simplex virus type 2 (HSV-2) strain Lyons induced cytopathogenicity by 50%. The test is classed as functional. Particulars: Homo sapiens. A digest of the protocol: as §1
The test system of test [15] is HEL. As to the kind of experiment: Tested for the cytotoxic concentration, required to reduce cell growth by 50% in human embryonic lung (HEL) cells. The test is classed as functional. A digest of the protocol:
as §2

Test [16] deals with E6SM. The experiment in a line: Tested for the minimum inhibitory concentration required to reduce herpes simplex virus type 1 (HSV-1) strain McIntyre induced cytopathogenicity by 50%. The format is functional. As to conditions: Homo sapiens. A digest of the protocol:
as §1

In test [17] the test system is HEL. The experiment in a line: Tested for the cytotoxic concentration, required to reduce cell growth by 50% in human embryonic lung (HEL) cells. The test is classed as functional. A digest of the protocol: as §2
For test [18], the system named is HEL. As to the kind of experiment: Tested for the inhibitory concentration required to reduce thymidine kinase deficient Varicella-Zoster virus (TK-VZV) strain 07/1 plaque formation by 50%. The test is classed as functional, cell-based. As to conditions: Homo sapiens. In outline:
as §2

In test [19] the test system is E6SM. The experiment in a line: Tested for the minimum inhibitory concentration required to reduce herpes simplex virus type 1 (HSV-1) strain KOS induced cytopathogenicity by 50%. The test is classed as functional. As to conditions: Homo sapiens. A digest of the protocol: as §1
The test system of test [20] is HEL. As to the kind of experiment: Tested for the inhibitory concentration required to reduce cytomegalovirus (CMV) strain AD-169 plaque formation by 50%. The test is classed as functional, cell-based. Particulars: Homo sapiens. A digest of the protocol: as §2
The subject of test [21] is E6SM. As to the kind of experiment: Tested for the minimum inhibitory concentration required to reduce herpes simplex virus type 1 (TK/ TK+HSV-1) strain VMW-1837 induced cytopathogenicity by 50%. The test is classed as functional. Particulars: Homo sapiens. In outline: as §1
In test [22] the test system is E6SM. As to the kind of experiment: Tested for the minimum cytotoxic concentration required to cause a microscopically detectable alteration of normal cell morphology in human embryonic skin muscle (E6SM) fibroblast cell cultures. The test is classed as functional. A digest of the protocol: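 Cytotoxicity in human embryonic skin-muscle (E6SM) fibroblasts seeded in 96-well trays, scored microscopically as altered normal cell morphology. Tested up to 400 µg/mL.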

In test [23] the test system is E6SM. As to the kind of experiment: Tested for the minimum inhibitory concentration required to reduce herpes simplex virus type 1 (HSV-1) strain McIntyre induced cytopathogenicity by 50%. The format is functional. Particulars: Homo sapiens. A digest of the protocol: as §1
In test [24] the test system is HEL. The experiment in a line: Tested for the inhibitory concentration required to reduce cytomegalovirus (CMV) strain Davis plaque formation by 50%. The format is functional, cell-based. As to conditions: Homo sapiens. In outline: as §2
Test [25] deals with E6SM. The experiment in a line: Tested for the minimum inhibitory concentration required to reduce herpes simplex virus type 2 (HSV-2) strain G induced cytopathogenicity by 50%. The test is classed as functional. Particulars: Homo sapiens. In outline:
as §1

Test [26] relates to E6SM. As to the kind of experiment: Tested for the minimum inhibitory concentration required to reduce thymidine kinase deficient herpes simplex virus type 1 (TK- HSV-1) strain B2006 induced cytopathogenicity by 50%. The format is functional. As to conditions: Homo sapiens. A digest of the protocol:
as §1

Test [27] deals with HEL. As to the kind of experiment: Tested for the inhibitory concentration required to reduce TK+varicella-zoster virus (TK+ VZV) strain OKA plaque formation by 50%. The format is functional, cell-based. Particulars: Homo sapiens. In outline: as §2
Test [28] has as its system HEL. As to the kind of experiment: Tested for the inhibitory concentration required to reduce TK+ Varicella-Zoster virus (TK+VZV) strain YS plaque formation by 50%. The format is functional, cell-based. Particulars: Homo sapiens. In outline: as §2
Test [29] relates to HEL. As to the kind of experiment: Tested for the inhibitory concentration required to reduce thymidine kinase deficient Varicella-Zoster virus (TK-VZV) strain YS/R plaque formation by 50%. The test is classed as functional, cell-based. Particulars: Homo sapiens. A digest of the protocol: as §2
Test [30] relates to E6SM. As to the kind of experiment: Tested for the minimum inhibitory concentration required to reduce herpes simplex virus type 2 (HSV-2) strain Lyons induced cytopathogenicity by 50%. The format is functional. As to conditions: Homo sapiens. A digest of the protocol: as §1
For test [31], the system named is E6SM. The experiment in a line: Tested for the minimum inhibitory concentration required to reduce herpes simplex virus type 2 (HSV-2) strain 196 induced cytopathogenicity by 50%. The format is functional. Particulars: Homo sapiens. In outline:
as §1

In brackets after ≈: the same amount, converted by molar mass.

The IC50 is the point on the concentration scale where inhibition reaches its midpoint. As a reminder, the CC50 is the concentration giving 50% cytotoxicity. A lower CC50 goes with greater toxicity to the cells.

Turning to `O=c1ccn(C2COC(CO)C(O)C2)c(=O)[nH]1` (configuration not stated), the MIC with E6SM [1], in the test with E6SM [2], against E6SM [8], with E6SM [11], with E6SM [12] and in the test with E6SM [13] was > 400 µg/mL each time. Besides, the MIC with E6SM [14] and with E6SM [16] was > 400 µg/mL each time. The IC50 in the test with HEL [3], in the test with HEL [5], in the test on HEL [6], in the test on HEL [7], in the test with HEL [9] and in the test on HEL [10] was > 40 µg/mL each time. Moreover, in the test with E6SM [4], the MCC was > 400 µg/mL. Besides, the CC50 in the test with HEL [15] is > 50 µg/mL.
`OCC1OCC(n2cnc3c(O)ncnc32)CC1O` (configuration not stated): the CC50 in the test with HEL [17] was > 50 µg/mL. Moreover, the IC50 is > 40 µg/mL with HEL [18]; > 40 µg/mL with HEL [20]; > 40 µg/mL in the test with HEL [24]; > 40 µg/mL in the test with HEL [27]; 25 µg/mL (≈ 93.9 µM) with HEL [28]; > 40 µg/mL with HEL [29]. Moreover, the MIC against E6SM [19] was > 400 µg/mL; against E6SM [21], 300 µg/mL (≈ 1130 µM); in the test with E6SM [8], 300 µg/mL (≈ 1130 µM); against E6SM [23], > 400 µg/mL; with E6SM [25] it was > 400 µg/mL; with E6SM [26], > 400 µg/mL. Moreover, the MIC with E6SM [30] and against E6SM [31] was 300 µg/mL (≈ 1130 µM) each time. Moreover, the MCC with E6SM [22] is > 400 µg/mL.
